MrgX1 antag = blocks BAM8-22 activation of human MrgX1 receptor | Q96LB2 | MRGX1-HEK293 calcium flux, Fluo-4, BAM8-22 antagonism; stronger effect = lower value | B-score at 10 µM | actives 1.3% (n = 310,000) | AID 588676;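 active = calcium-response B-score plate-corrected more than 3 library SD below zero, starting fluorescence within 5 deviations, no agonist response on first addition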;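 note: peak minus trough fluorescence over baseline after final BAM8-22 challenge near maximal dose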
Target sequence (Q96LB2 whole entry, looked up): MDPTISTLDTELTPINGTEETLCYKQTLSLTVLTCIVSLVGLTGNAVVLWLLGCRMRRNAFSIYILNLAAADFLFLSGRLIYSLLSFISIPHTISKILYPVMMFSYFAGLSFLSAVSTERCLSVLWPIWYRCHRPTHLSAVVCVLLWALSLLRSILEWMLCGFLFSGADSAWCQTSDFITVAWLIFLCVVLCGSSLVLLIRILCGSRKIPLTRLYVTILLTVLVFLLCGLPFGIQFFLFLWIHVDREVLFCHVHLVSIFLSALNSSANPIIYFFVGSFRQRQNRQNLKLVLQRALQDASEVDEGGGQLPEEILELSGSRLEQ
RGS4 pot = potentiators or activators of RGS4 | HEK293 M3R/inducible RGS4, carbachol calcium flux Fluo4; stronger effect = lower value | B-score at 10 µM | AID 463111 | actives 0.92% (n = 310,000);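 active = B-score of the integrated calcium signal more than 4 SD below the library mean, with starting fluorescence not abnormally high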;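 note: negative B-score means reduced calcium response which marks RGS4 activation or potentiation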
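Reagent: ECmax carbachol challenge; Test system: M3R-expressing HEK293 line, RGS4 induced by doxycycline; Schedule: overnight RGS4 induction, 30 min dye load 37 °C, 20 min compound RT; Detection: calcium dye Fluo4 fluorescence; Read-out: Agonist-evoked peak-minus-minimum fluorescence over baseline, integrated ratio, B score.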
RGS4 inh = human RGS4 inhibition; P49798; HEK293 M3R/RGS4 inducible, Fluo-4 calcium flux; stronger effect = higher value; triggered by carbachol at its EC20; B-score at 10 µM; actives 0.45% (n = 310,000); AID 463165;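 active = B-score, a plate-corrected calcium signal, over three deviations above library mean, with baseline fluorescence within five deviations of library mean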;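 note: RGS4 expression induced by doxycycline in cells with stable M3 receptor; B-score is computed from the integrated fluorescence ratio over baseline after carbachol; higher B-score means a larger calcium signal and so more RGS4 inhibition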
Target sequence (P49798 whole entry, looked up): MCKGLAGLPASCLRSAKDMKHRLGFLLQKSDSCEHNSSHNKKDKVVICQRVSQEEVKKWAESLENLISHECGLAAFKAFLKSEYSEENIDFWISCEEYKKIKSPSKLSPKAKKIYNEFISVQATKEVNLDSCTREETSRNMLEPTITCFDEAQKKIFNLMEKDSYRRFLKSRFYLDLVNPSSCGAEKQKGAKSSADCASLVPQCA
MrgX1 ag = agonists of human MrgX1 receptor | MrgX1-HEK293 cells, Fluo-4 calcium fluorescence, agonist mode; stronger effect = higher value | B-score at 10 µM | actives 0.44% (n = 310,000);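 active = calcium response B-score plate-corrected fluorescence ratio at least 3 library SD, with starting fluorescence B-score inside 5 SD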
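Assay system: stable human MrgX1 HEK293 cell line. Quantity: 15,000 cells per well. Schedule: cells plated overnight, dye loaded 0.5 h 37 °C, 0.5 h room temperature. Detection: Fluo-4 NW calcium-flux fluorescence, kinetic read. Read-out basis: peak-minus-minimum fluorescence over baseline, converted to B scores. Control set: positive and negative control wells on each plate.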
MrgX1 allo act = allosterically activates human MrgX1 receptor signaling | Q96LB2 | MrgX1-HEK293, Fluo-4 calcium flux, FDSS; stronger effect = higher value | B-score at 10 µM | actives 0.63% (n = 310,000) | AID 588675;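 active = plate-corrected calcium response at least 3 library SD above typical, normal starting fluorescence, not activating the receptor alone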;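 note: compound read alongside a low EC10 to EC30 dose of BAM8-22 agonist; peak minus trough fluorescence over baseline measured at the second addition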
RGS4 act valid = RGS4 activation, validation assay; shares compounds with RGS4 pot; HEK293 M3R/RGS4 inducible, carbachol calcium flux Fluo4; inhibition, % at 10 µM; actives 89% (n = 1,100);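 active = inhibition above 3 SD of the buffer control wells, cut at about 41% in these data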;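 note: signal is the integrated peak-minus-minimum Fluo4 fluorescence over baseline ratio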
RGS4 act ctr = counter-screen for RGS4 activators: effect in non-induced cells. shares compounds with RGS4 pot. HEK293 M3R non-induced RGS4, Fluo4 calcium flux; after carbachol challenge at its EC90. inhibition, % at 10 µM. actives 82% (n = 1,100). AID 602283;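 active = inhibition exceeding 3 SD of buffer-only control wells, cut at about 26% in these data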;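 note: percent drop in integrated peak-minus-baseline over baseline Fluo4 ratio after carbachol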
MrgX1 ag confirm = reconfirmed activator of human MrgX1 receptor signaling | shares compounds with MrgX1 ag | activation, % at 10 µM | actives 78% (n = 600) | MrgX1-HEK293, Fluo-4 calcium fluorescence, FDSS;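 active = calcium signal rise, corrected for plate position, at least 3 library SD high, with starting brightness within 5 such deviations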
MrgX1 PAM conf = reconfirmed allosteric activator of human MrgX1 receptor. shares compounds with MrgX1 allo act. activation (ratio percentage), % at 10 µM. AID 602413. MrgX1-HEK293, Fluo-4 calcium fluorescence, FDSS. actives 13% (n = 1,200);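 active = ratio at least 3 SD above the weak peptide control, stable starting fluorescence, no direct agonism earlier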;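 note: compound followed by low BAM8-22 agonist challenge near EC20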
MrgX1 antag conf = human MrgX1 receptor antagonism, re-confirmation screen | shares compounds with MrgX1 antag | MrgX1-HEK293, BAM8-22 calcium flux, Fluo-4; stronger effect = lower value | remaining BAM8-22 calcium response % of control (stronger effect = lower value), % at 10 µM | actives 19% (n = 2,300);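 active = remaining agonist calcium response no higher than 100% minus 3 SD of agonist-only control wells, with starting fluorescence near control levels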;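 note: agonist BAM8-22 given at a near maximal EC90 to ECmax level; peak minus minimum fluorescence divided by baseline after agonist addition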
HEK293 Ca flux = counter-screen for MrgX1 antagonists: effect in parental HEK293 cells; fluorescence ratio F(max-min)/F0 at 10 µM; actives 2% (n = 4,000); shares compounds with MrgX1 antag; AID 624111; Fluo-4 calcium fluorescence, FDSS;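 active = duplicate-averaged calcium fluorescence ratio at least three times the standard deviation of buffer wells, a nonspecific response in parental cells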
HEK293 Ca counter = activity in parental HEK293 cells without MrgX1; shares compounds with MrgX1 antag; parental HEK293 calcium flux, Fluo-4 fluorescence ratio; stronger effect = higher value; fluorescence ratio F(max-min)/F0 at 10 µM; actives 0.4% (n = 4,000);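 active = calcium fluorescence ratio, averaged over duplicates, at least 3 SD of the buffer-well ratio, meaning a nonspecific response in receptor-free cells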;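 note: untransfected parental HEK293 lacking MrgX1 used as counterscreen for MrgX1 allosteric activators; fluorescence change taken during the second addition on a kinetic imager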
HEK293 Ca cntr2 = activity in parental HEK293 cells lacking MrgX1 receptor; shares compounds with MrgX1 antag; Fluo-4 calcium fluorescence (FDSS); stronger effect = higher value; fluorescence ratio F(max-min)/F0 at 10 µM; actives 8.7% (n = 4,000); AID 624115;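 active = calcium fluorescence ratio at least three times the spread of buffer wells, meaning a non-specific response in parental cells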
Active calls of the source: *. Shown are actives, neighbours in structure and some others; about 3.5% of the full set was active somewhere.

For COc1ccc(S(=O)(=O)N2CCN(Cc3ccc4c(c3)OCO4)CC2)cc1 the results were MrgX1 antag inactive, RGS4 pot -10.6*, RGS4 inh inactive, MrgX1 ag inactive, MrgX1 allo act inactive, RGS4 act valid 61.5* and RGS4 act ctr 83.8*.
For CCCCc1ccc(N/C(N)=N/c2nc(C)cc(C)n2)cc1 the results were MrgX1 antag inactive, RGS4 pot -9.64*, RGS4 inh inactive, MrgX1 ag 87.2*, MrgX1 allo act inactive, RGS4 act valid 38.5*, RGS4 act ctr 83.8*, MrgX1 ag confirm 510.9%*, HEK293 Ca flux inactive, HEK293 Ca counter inactive and HEK293 Ca cntr2 113*.
For COc1cc(NC(=O)Cc2cccs2)cc(OC)c1 the results were MrgX1 antag inactive, RGS4 pot inactive, RGS4 inh inactive, MrgX1 ag inactive and MrgX1 allo act inactive.
CN(Cc1ccccc1)c1nc2c(c(=O)n(C)c(=O)n2C)n1CCCc1ccccc1 was read as MrgX1 antag inactive, RGS4 pot -8.49*, RGS4 inh inactive, MrgX1 ag inactive, MrgX1 allo act 8.92*, RGS4 act valid 75.0*, RGS4 act ctr 83.8*, MrgX1 PAM conf inactive, HEK293 Ca flux inactive, HEK293 Ca counter inactive and HEK293 Ca cntr2 inactive.
CCC1=NN(C(=O)CCc2ccc3c(c2)OCO3)C(O)(C(F)(F)F)C1 (stereo not drawn) was read as MrgX1 antag inactive, RGS4 pot inactive, RGS4 inh inactive, MrgX1 ag inactive and MrgX1 allo act inactive.
Screening CS(=O)(=O)c1sc(C#N)c2c1C(=O)CC(c1ccccc1)C2 (stereo not drawn) returned MrgX1 antag inactive, RGS4 pot -9.02*, RGS4 inh inactive, MrgX1 ag 36.6*, MrgX1 allo act inactive, RGS4 act valid 53.0*, RGS4 act ctr 0.0, MrgX1 ag confirm 257.0%*, HEK293 Ca flux inactive, HEK293 Ca counter inactive and HEK293 Ca cntr2 52.8*.
Screening CN(C)CCN(C(=O)c1ccc(C(=O)c2ccccc2)cc1)c1nc2cc3c(cc2s1)OCCO3 returned MrgX1 antag inactive, RGS4 pot -9.05*, RGS4 inh inactive, MrgX1 ag inactive, MrgX1 allo act inactive, RGS4 act valid 90.0* and RGS4 act ctr 74.3*.
Screening CCOC(=O)C1=C(Cc2ccc(F)cc2)C(=O)c2ccccc2C1=O returned MrgX1 antag inactive, RGS4 pot -9.06*, RGS4 inh inactive, MrgX1 ag 108*, MrgX1 allo act inactive, RGS4 act valid 89.0*, RGS4 act ctr 45.8*, MrgX1 ag confirm 162.9%*, HEK293 Ca flux inactive, HEK293 Ca counter inactive and HEK293 Ca cntr2 54*.
Screening O=C(O)c1ccc(-c2nc3ccccc3s2)o1 returned MrgX1 antag inactive, RGS4 pot inactive, RGS4 inh inactive, MrgX1 ag inactive and MrgX1 allo act inactive.
Screening O=C1[C@H]2[C@@H](c3ccc(F)cc3)N3C(=O)N(c4ccc(Br)cc4)C(=O)[C@@]3(Cc3ccccc3)[C@H]2C(=O)N1C1CCCCC1 returned MrgX1 antag inactive, RGS4 pot inactive, RGS4 inh inactive, MrgX1 ag inactive and MrgX1 allo act inactive.
Screening CCOC(=O)Cc1csc(NC(=O)c2sc3nc4c(C)cc(C)cc4cc3c2N)n1 returned MrgX1 antag -9.24*, RGS4 pot -8.6*, RGS4 inh inactive, MrgX1 ag inactive, MrgX1 allo act inactive, RGS4 act valid 83.5*, RGS4 act ctr 63.3*, MrgX1 antag conf inactive, HEK293 Ca flux inactive, HEK293 Ca counter inactive and HEK293 Ca cntr2 inactive.
`CC(Oc1cccc(Cl)c1)C(=O)N1CCCN(C)CC1` (stereo not drawn) gave MrgX1 antag inactive, RGS4 pot inactive, RGS4 inh inactive, MrgX1 ag inactive and MrgX1 allo act inactive.
Cc1ccc(O)c(C(=O)c2cnc3c(c2)COc2ccccc2-3)c1 was read as MrgX1 antag -10.1*, RGS4 pot -9.29*, RGS4 inh inactive, MrgX1 ag inactive, MrgX1 allo act inactive, RGS4 act valid 85.5*, RGS4 act ctr 88.3*, MrgX1 antag conf inactive, HEK293 Ca flux inactive, HEK293 Ca counter inactive and HEK293 Ca cntr2 inactive.
O=C(Cn1cnc2c(nnn2Cc2ccc(F)cc2)c1=O)Nc1ccccc1 was read as MrgX1 antag inactive, RGS4 pot inactive, RGS4 inh inactive, MrgX1 ag inactive and MrgX1 allo act inactive.
COc1ccc(CCN2CC(C(=O)NCCc3cnn(C)c3)CCC2=O)cc1 (stereo not drawn) was read as MrgX1 antag inactive, RGS4 pot inactive, RGS4 inh inactive, MrgX1 ag inactive and MrgX1 allo act inactive.
Cc1ccccc1CC1(CO)CCCN(Cc2cn[nH]c2-c2ccccc2)C1 (stereo not drawn) was read as MrgX1 antag inactive, RGS4 pot inactive, RGS4 inh inactive, MrgX1 ag inactive and MrgX1 allo act inactive.
For CCCc1nc2ccccc2c(C(=O)OCC(=O)N2CCc3ccccc32)c1CC the results were MrgX1 antag inactive, RGS4 pot -8.59*, RGS4 inh inactive, MrgX1 ag inactive, MrgX1 allo act inactive, RGS4 act valid 84.5* and RGS4 act ctr 83.8*.
Screening Cc1nc2ccccc2c2oc(C(=O)NCC3COc4ccccc4O3)cc12 (stereo not drawn) returned MrgX1 antag inactive, RGS4 pot -11*, RGS4 inh inactive, MrgX1 ag inactive, MrgX1 allo act inactive, RGS4 act valid 82.5* and RGS4 act ctr 42.3*.
